{"source": "paper PMC10078363", "about": "(Journal of Pineal Research, 2022)", "key": {"murine Abcg2 [1]": {"molecular_target": "T1, murine Abcg2 (Mus musculus, UniProt Q7TMS5)", "T1 sequence (Q7TMS5 1-657)": "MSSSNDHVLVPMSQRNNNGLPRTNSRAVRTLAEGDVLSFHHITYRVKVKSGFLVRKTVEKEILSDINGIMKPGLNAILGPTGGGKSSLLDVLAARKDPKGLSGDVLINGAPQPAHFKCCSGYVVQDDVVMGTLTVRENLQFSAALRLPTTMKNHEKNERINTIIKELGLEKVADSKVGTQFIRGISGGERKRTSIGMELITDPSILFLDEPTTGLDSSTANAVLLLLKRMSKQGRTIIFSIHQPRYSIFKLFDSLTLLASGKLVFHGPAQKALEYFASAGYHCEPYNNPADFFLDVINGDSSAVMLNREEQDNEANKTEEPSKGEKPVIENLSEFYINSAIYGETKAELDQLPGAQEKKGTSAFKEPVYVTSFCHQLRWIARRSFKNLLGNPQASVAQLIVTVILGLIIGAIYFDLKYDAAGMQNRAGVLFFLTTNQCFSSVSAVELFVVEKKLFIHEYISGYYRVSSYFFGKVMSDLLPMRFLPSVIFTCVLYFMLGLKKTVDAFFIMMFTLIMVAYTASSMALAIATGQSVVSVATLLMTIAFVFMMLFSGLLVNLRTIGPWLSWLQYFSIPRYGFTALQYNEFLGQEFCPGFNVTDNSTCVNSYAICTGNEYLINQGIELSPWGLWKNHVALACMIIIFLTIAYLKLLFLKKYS", "type": "in vivo, mice", "conditions": "30 min after i.v. melatonin 10 mg/kg"}, "human ABCG2": {"tested_on": "human ABCG2", "assay": "Transepithelial transport assay in MDCK‐II cells transduced with human ABCG2", "type": "in vitro ADME", "conditions": "with Ko143 1 µM", "how_it_was_run": "(§1)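 MDCK-II monolayers, parental or transduced with an ABCG2 variant, in Hanks' balanced salt solution with 25 mM HEPES. Both sides are refreshed with or without Ko143 (1 µM). Test compound (8–10 µM) is added to one side, and the opposite side is sampled at 1, 2, 3 and 4 h. Analysis is by HPLC-UV at 310 nm. Ratio is apically directed % over basolaterally directed % at 4 h; n ≥ 3, mean ± SD.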"}, "ovine ABCG2": {"tested_on": "ovine ABCG2", "assay": "Transepithelial transport assay in MDCK‐II cells transduced with ovine ABCG2", "type": "in vitro ADME", "conditions": "oABCG2 MDCK‐II, +Ko143 (1 µM); Mel 10 µM, 6‐SO‐Mel 8 µM, 6‐OH‐Mel 10 µM", "how_it_was_run": "as §1"}, "murine Abcg2 [2]": {"molecular_target": "T1, murine Abcg2", "assay": "Transepithelial transport assay in MDCK‐II cells transduced with murine Abcg2", "type": "in vitro ADME", "conditions": "mAbcg2 MDCK‐II, +Ko143 (1 µM); Mel 10 µM, 6‐SO‐Mel 8 µM, 6‐OH‐Mel 10 µM", "how_it_was_run": "as §1"}, "murine Abcg2 [3]": {"tested_on": "murine Abcg2", "type": "in vivo, mice", "conditions": "female, FVB/N, mouse, intravenous, 10 mg/kg body weight, Abcg2−/− lactating female mice, 30 min after i.v. melatonin 10 mg/kg"}, "[4]": {"assay": "Transepithelial transport assay in parental MDCK‐II cells", "type": "in vitro ADME, canine", "conditions": "dog, with Ko143 1 µM", "how_it_was_run": "as §1"}, "murine Abcg2 [5]": {"tested_on": "murine Abcg2", "type": "in vivo", "conditions": "male, FVB/N, mouse, plasma, oral, 10 mg/kg body weight, Abcg2−/− male mice, 1 h after oral melatonin 10 mg/kg", "how_it_was_run": "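Male Abcg2−/− and wild-type mice (FVB/N background, n = 8) are dosed orally in the morning with 10 mg/kg melatonin in 10% ethanol/40% PEG/50% saline. Plasma and tissues are taken at 1 h. Samples are precipitated with acetonitrile, then a melatonin-d4 internal standard is added. Analysis is LC-MS/MS on C18 with a water/methanol gradient (1 mM ammonium formate, 0.01% formic acid). Hydroxylated metabolites are reported as arbitrary units. Groups are compared by t-test or Mann–Whitney.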"}, "[6]": {"conditions": "wild‐type lactating female mice"}}, "note": "Read-outs that look alike come from different tables or passages of the source.", "data": [{"compound": "COc1ccc2[nH]c(O)c(CCNC(C)=O)c2c1", "note": "[2‐OH‐Mel, 2‐hydroxymelatonin]", "values": [{"measurement": "Milk levels (relative abundance)", "setting": "murine Abcg2 [1]; Abcg2−/− lactating female mice", "result": "1.42 ± 0.66", "unit": "arbitrary units"}, {"measurement": "Milk to plasma ratio (relative abundance)", "setting": "murine Abcg2 [1]; Abcg2−/− lactating female mice", "result": "1.75 ± 0.29", "unit": "arbitrary units"}, {"measurement": "Fold higher milk concentration/levels in wild‐type compared with Abcg2−/−", "setting": "murine Abcg2 [1]; lactating female mice", "result": "around twofold"}, {"measurement": "Fold higher milk to plasma ratio in wild‐type compared with Abcg2−/−", "setting": "murine Abcg2 [1]; lactating female mice", "result": "around twofold"}, {"measurement": "Milk levels (relative abundance)", "setting": "murine Abcg2 [1]; [6]", "result": "2.90 ± 1.24", "unit": "arbitrary units"}, {"measurement": "Milk to plasma ratio (relative abundance)", "setting": "murine Abcg2 [1]; [6]", "result": "3.68 ± 1.34", "unit": "arbitrary units"}]}, {"compound": "COc1ccc2[nH]cc(CCNC(C)=O)c2c1", "note": "[melatonin]", "values": [{"measurement": "efflux ratio at 4 h", "setting": "human ABCG2", "result": "1.02 ± 0.07"}, {"measurement": "Relative efflux transport ratio (basal to apical % / apical to basal %) at 4 h", "setting": "ovine ABCG2", "result": "0.99 ± 0.11"}, {"measurement": "Relative efflux transport ratio (basal to apical % / apical to basal %) at 4 h", "setting": "murine Abcg2 [2]", "result": "1.00 ± 0.06"}, {"measurement": "concentration at 30 min", "setting": "murine Abcg2 [3]; milk, Milk concentration", "result": "6.34 ± 3.87", "unit": "µg/mL"}, {"measurement": "Kp at 30 min", "setting": "murine Abcg2 [3]; milk, Milk to plasma ratio", "result": "0.02 ± 0.01"}, {"measurement": "concentration at 30 min", "setting": "murine Abcg2 [3]; plasma, Plasma concentration", "result": "288 ± 89.3", "unit": "µg/mL"}, {"measurement": "Fold higher milk concentration/levels in wild‐type compared with Abcg2−/−", "setting": "murine Abcg2 [1]; lactating female mice", "result": "almost twofold"}, {"measurement": "efflux ratio at 4 h", "setting": "[4]", "result": "1.05 ± 0.06"}, {"measurement": "concentration at 1 h", "setting": "murine Abcg2 [5]", "result": "9.39 ± 4.59", "unit": "ng/mL"}]}]}
